Columns and labels:
HDAC isoform 11 = target: T1, HDAC isoform 11 (Homo sapiens, UniProt Q96DB2); experiment: HDAC enzyme inhibitory assay; assay type: biochemical; conditions: up to concentrations of 10 μM
T1 sequence (Q96DB2 1-347): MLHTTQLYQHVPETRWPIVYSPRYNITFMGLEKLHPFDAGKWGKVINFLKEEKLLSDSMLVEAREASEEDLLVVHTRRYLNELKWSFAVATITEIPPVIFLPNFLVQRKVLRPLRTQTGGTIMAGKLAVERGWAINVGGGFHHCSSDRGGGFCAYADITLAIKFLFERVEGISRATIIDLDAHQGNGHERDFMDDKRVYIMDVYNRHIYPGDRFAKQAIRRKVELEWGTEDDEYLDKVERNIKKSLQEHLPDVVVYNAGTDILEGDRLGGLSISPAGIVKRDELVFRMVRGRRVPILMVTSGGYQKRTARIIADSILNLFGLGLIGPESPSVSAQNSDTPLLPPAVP

sirtuins = experiment: HDAC enzyme inhibitory assay; assay type: biochemical; conditions: up to concentrations of 10 μM
HDAC isoform 4 = HDAC isoform 4 (Homo sapiens, UniProt P56524); experiment: HDAC enzyme inhibitory assay; assay type: biochemical; conditions: up to concentrations of 10 μM
HDAC isoform 4, sequence (P56524 whole entry, canonical isoform): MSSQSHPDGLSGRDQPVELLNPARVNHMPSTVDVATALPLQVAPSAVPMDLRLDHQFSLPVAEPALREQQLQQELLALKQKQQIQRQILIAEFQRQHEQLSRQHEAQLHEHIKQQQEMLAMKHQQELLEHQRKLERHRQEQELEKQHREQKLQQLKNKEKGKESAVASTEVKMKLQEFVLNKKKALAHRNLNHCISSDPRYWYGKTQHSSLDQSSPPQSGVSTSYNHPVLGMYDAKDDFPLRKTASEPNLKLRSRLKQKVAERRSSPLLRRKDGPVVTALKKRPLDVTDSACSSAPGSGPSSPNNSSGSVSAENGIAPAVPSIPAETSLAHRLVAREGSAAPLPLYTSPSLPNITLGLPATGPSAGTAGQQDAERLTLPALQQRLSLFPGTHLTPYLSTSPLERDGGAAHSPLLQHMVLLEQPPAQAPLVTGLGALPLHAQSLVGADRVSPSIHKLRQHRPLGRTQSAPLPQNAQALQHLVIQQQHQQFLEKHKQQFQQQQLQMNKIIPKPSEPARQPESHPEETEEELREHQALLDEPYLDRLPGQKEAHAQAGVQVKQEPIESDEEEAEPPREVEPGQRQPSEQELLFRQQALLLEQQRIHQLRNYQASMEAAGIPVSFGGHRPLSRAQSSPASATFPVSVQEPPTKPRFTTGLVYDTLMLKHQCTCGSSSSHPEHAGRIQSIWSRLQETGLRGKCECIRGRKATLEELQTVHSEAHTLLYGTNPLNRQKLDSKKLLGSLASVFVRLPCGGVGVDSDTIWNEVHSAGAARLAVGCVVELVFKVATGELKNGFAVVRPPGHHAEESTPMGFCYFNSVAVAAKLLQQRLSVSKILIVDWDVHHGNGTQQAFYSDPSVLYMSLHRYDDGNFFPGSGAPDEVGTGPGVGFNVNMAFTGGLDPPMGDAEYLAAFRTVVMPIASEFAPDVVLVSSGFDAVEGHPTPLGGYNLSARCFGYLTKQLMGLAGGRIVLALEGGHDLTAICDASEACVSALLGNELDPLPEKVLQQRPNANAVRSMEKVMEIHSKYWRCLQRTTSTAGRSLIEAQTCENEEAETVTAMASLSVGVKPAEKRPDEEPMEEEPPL

HDAC isoform 9 = HDAC isoform 9 (Homo sapiens, UniProt Q9UKV0); experiment: HDAC enzyme inhibitory assay; assay type: biochemical; conditions: up to concentrations of 10 μM
HDAC isoform 9, sequence (Q9UKV0 whole entry, canonical isoform): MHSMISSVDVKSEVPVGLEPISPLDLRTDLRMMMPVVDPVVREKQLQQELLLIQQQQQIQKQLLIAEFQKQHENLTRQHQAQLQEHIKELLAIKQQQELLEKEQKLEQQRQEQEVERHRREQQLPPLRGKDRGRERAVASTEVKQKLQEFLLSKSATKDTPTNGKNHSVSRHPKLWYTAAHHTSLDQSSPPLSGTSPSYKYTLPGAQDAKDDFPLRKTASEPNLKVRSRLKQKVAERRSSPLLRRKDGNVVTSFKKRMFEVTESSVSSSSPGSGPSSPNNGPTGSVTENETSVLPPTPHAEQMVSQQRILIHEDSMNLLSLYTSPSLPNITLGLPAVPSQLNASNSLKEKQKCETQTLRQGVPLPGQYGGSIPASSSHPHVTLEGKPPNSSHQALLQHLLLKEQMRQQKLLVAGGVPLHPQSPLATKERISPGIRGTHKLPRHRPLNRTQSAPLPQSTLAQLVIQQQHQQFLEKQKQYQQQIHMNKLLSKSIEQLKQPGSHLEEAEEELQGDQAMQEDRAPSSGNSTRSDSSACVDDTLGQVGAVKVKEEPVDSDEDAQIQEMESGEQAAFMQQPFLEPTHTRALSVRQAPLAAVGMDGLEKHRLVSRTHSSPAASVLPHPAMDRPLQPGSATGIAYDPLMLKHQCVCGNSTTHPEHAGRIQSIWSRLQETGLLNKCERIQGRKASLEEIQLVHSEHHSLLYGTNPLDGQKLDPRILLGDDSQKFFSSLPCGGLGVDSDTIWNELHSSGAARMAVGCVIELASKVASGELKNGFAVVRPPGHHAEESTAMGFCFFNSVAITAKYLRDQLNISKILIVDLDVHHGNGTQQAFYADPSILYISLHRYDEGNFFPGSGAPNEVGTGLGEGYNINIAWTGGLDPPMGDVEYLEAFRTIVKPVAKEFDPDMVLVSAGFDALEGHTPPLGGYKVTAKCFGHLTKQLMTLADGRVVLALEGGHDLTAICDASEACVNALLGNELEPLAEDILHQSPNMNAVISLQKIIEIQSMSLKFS

HDAC isoform 7 = target: T2, HDAC isoform 7 (Homo sapiens, UniProt Q8WUI4); experiment: HDAC enzyme inhibitory assay; assay type: biochemical; conditions: up to concentrations of 10 μM
T2 sequence (Q8WUI4 1-952): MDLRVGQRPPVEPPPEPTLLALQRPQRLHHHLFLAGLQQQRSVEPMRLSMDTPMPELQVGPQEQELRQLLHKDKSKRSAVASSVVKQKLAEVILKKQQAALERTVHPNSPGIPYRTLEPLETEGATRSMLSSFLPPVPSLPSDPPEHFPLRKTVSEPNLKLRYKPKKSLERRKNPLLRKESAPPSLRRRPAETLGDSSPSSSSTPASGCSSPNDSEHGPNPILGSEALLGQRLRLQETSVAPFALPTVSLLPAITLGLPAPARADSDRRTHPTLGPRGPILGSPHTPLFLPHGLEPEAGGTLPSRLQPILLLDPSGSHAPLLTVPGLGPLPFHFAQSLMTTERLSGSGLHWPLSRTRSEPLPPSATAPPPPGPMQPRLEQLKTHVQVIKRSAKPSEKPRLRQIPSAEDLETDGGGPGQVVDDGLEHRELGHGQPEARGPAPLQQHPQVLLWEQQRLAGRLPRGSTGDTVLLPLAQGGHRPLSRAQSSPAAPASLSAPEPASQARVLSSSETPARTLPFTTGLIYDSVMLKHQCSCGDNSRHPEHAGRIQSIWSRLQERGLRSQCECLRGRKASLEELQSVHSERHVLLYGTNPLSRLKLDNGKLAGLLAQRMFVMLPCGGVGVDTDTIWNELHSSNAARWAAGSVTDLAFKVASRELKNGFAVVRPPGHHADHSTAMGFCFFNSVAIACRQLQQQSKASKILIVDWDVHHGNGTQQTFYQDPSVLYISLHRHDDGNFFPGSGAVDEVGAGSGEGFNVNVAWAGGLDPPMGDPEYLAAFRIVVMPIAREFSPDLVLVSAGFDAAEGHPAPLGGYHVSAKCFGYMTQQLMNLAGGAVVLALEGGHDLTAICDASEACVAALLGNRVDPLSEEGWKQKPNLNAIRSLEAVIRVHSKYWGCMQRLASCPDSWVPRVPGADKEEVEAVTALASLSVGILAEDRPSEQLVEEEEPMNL

[1] = system: histone H3 (Lys9/14) acetylation in MDA-MB-231 cells; experiment: Immunoblot analysis of histone hyperacetylation; assay type: cell-based; conditions: MDA-MB-231, 8 h post-treatment
Method in brief: (§1)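 Cells grown in DMEM with 10% FBS at 37 °C, 5% CO2; 4 × 10^5 cells seeded and incubated overnight. Treated 8 h with test compound at 0–10 μM final or 1% EtOH vehicle. Whole-cell lysates normalised by BCA; equal protein run on SDS-PAGE, transferred to PVDF, probed with anti-acetyl histone H3 antibody and β-actin, chemiluminescent detection.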

[2] = system: histone H3 (Lys9/14) acetylation in HCT116 cells; experiment: Immunoblot analysis of histone hyperacetylation; assay type: cell-based; conditions: HCT116, 8 h post-treatment
Method in brief: as §1

HDAC8 = target: T3, HDAC8 (Homo sapiens, UniProt Q9BY41); conditions: compared with HDACs 1–3; ref [5]–[6], [6c]; cited from earlier work
T3 sequence (Q9BY41 1-377): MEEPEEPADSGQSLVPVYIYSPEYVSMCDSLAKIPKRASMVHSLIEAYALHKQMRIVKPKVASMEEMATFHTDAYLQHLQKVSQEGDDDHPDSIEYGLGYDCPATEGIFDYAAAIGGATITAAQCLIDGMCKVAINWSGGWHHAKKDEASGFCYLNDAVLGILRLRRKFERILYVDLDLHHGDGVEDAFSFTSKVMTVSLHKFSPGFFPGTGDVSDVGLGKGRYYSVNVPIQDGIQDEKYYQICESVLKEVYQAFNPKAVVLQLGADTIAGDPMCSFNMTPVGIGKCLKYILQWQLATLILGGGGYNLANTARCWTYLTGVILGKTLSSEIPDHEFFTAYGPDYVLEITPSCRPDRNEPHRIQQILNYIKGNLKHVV

HDAC10 = target: T4, HDAC10 (Homo sapiens, UniProt Q969S8); conditions: among class II isoforms; ref [5]–[6], [6c]; cited from earlier work
T4 sequence (Q969S8 1-669): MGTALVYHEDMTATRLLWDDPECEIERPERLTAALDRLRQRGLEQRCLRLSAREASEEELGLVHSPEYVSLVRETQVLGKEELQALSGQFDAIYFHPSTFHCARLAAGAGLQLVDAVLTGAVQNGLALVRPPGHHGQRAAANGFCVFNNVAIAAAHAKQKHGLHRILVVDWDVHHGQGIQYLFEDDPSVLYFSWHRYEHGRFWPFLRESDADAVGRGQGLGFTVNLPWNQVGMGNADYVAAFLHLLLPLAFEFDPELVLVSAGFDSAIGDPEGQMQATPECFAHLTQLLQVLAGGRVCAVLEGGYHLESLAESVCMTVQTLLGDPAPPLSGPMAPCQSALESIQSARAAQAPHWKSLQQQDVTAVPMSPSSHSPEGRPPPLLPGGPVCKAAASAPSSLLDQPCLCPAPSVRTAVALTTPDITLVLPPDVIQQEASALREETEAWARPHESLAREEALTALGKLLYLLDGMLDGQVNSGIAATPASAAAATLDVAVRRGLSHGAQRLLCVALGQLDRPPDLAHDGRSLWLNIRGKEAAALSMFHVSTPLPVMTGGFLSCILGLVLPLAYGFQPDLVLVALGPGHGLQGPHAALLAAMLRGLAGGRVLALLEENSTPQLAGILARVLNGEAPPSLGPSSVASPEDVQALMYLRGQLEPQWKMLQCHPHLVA

HDAC11 = conditions: ref [5]–[6], [6c]; cited from earlier work
HDAC6 = target: T5, HDAC6 (Homo sapiens, UniProt Q9UBN7); conditions: relative to the strongly inhibited isoforms; ref [5]–[6], [6c]; cited from earlier work
T5 sequence (Q9UBN7 1-1215): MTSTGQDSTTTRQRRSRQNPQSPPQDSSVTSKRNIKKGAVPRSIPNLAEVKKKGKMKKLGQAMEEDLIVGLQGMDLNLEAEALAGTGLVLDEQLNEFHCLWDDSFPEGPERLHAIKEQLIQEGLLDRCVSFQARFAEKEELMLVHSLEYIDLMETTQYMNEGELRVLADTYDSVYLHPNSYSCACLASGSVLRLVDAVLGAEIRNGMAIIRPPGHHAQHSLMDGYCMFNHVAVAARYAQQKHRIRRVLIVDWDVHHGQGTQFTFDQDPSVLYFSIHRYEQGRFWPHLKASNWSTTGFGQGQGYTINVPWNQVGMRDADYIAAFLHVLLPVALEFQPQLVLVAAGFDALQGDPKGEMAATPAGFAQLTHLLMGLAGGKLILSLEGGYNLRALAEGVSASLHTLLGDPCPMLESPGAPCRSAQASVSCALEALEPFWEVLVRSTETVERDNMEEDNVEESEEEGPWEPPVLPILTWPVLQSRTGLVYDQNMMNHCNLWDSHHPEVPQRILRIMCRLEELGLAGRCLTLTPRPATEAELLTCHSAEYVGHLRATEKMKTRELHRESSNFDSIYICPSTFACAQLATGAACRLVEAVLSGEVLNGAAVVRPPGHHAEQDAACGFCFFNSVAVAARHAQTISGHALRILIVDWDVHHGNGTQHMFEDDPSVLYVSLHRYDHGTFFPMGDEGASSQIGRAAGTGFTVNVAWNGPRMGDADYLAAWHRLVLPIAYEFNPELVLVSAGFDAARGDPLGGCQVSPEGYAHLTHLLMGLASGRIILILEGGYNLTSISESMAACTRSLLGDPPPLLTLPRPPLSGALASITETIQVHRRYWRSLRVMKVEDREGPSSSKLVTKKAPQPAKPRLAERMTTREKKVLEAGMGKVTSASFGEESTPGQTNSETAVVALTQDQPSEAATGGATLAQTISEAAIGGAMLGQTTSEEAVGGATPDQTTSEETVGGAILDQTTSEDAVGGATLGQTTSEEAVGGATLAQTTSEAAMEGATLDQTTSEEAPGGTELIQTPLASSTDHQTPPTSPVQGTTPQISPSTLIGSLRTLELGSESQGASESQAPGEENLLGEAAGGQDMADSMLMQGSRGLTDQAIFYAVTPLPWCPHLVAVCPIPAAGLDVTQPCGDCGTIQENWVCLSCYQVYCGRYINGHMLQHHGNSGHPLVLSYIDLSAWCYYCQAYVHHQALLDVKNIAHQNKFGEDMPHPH

## CC(C)[C@@H]1NC(=O)[C@]2(C)CSC(=N2)c2csc(n2)CNC(=O)C[C@@H](/C=C/CCS)OC1=O [compound 6, largazole thiol]
HDAC isoform 11
  inhibitory activity against isoform 11: None of the compounds tested, including largazole thiol 6, showed any inhibitory activity
sirtuins
  inhibitory activity against sirtuins: None of the compounds tested, including largazole thiol 6, showed any inhibitory activity
HDAC isoform 4
  inhibitory activity against isoform 4: None of the compounds tested, including largazole thiol 6, showed any inhibitory activity
HDAC isoform 9
  inhibitory activity against isoform 9: None of the compounds tested, including largazole thiol 6, showed any inhibitory activity
HDAC isoform 7
  inhibitory activity against isoform 7: None of the compounds tested, including largazole thiol 6, showed any inhibitory activity

## CC(C)[C@@H]1NC(=O)[C@]2(C)CSC(=N2)c2csc(n2)CNC(=O)C[C@@H](/C=C/CCSCCS)OC1=O [compound 8]
[1]
  histone H3 (Lys9/14) hyperacetylation: dose-dependent increase
[2]
  histone H3 (Lys9/14) hyperacetylation: dose-dependent increase

## CCCCCCCC(=O)SCC/C=C/[C@@H]1CC(=O)NCc2nc(cs2)C2=N[C@@](C)(CS2)C(=O)N[C@@H](C(C)C)C(=O)O1 [compound 5, largazole]
HDAC8
  HDAC8 inhibition: inhibited to a much lesser extent
HDAC10
  HDAC10 activity in vitro: severely compromised
HDAC11
  HDAC11 inhibition: strongly inhibited
HDAC6
  potency in vitro against HDAC6: two orders of magnitude lower potency
[1]
  histone H3 (Lys9/14) hyperacetylation: dose-dependent increase
[2]
  histone H3 (Lys9/14) hyperacetylation: dose-dependent increase

## CC(C)[C@@H]1NC(=O)[C@]2(C)CSC(=N2)c2csc(n2)CNC(=O)C[C@@H](/C=C/CCC(=O)NO)OC1=O [compound 7]
[1]
  histone H3 (Lys9/14) hyperacetylation: dose-dependent increase
[2]
  histone H3 (Lys9/14) hyperacetylation: dose-dependent increase

Source: article PMC5494147 (Bioorganic & medicinal chemistry, 2017)
